Screening data from PubChem.
Most compounds without a hit are left out; they make up all but 3% or so of the library.
Hep lipid drop: inhibitors of hepatocyte lipid droplet formation, primary screen, imaging, high-throughput imaging, BODIPY stain; 240,000 compounds, 0.4% hits; AML12 mouse hepatocytes, oleate lipid droplets; inhibition, % at 6.5 µM;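 active means lipid droplet intensity inhibited by at least 50%, with more than 500 cells counted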
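Test system: AML12 mouse liver cells; schedule: overnight exposure; technique: high-content imaging of BODIPY-stained droplets and DAPI nuclei; read-out: % inhibition of corrected integrated BODIPY droplet signal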
NPR2 activator: human GC-B receptor activators, primary screen, HEK293 GC-B cells, cGMP TR-FRET, EC30 CNP; AID 1920062, 2024; 370,000 compounds, 0.11% hits; 0% at EC30 CNP, 100% saturating CNP; activation, % at 10 µM; Atrial natriuretic peptide receptor 2 (Homo sapiens), P20594;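 active means activation at 10 µM reaching about 35% in either raw or pattern-adjusted values, limit read from the data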
NPR1 activator: GC-A stimulated cGMP production enhancers – HEK293 GC-A cells, cGMP TR-FRET, EC30 ANP, primary screen; 370,000 compounds, 0.14% hits; 0% at EC30 ANP, 100% saturating ANP; activation, % at 10 µM; Atrial natriuretic peptide receptor 1 (Homo sapiens), P16066; in the data active means activation above about 40%
NR3A LBD binder: binders of NR3A ligand-binding domain, primary screen, biophysical, differential scanning fluorimetry, uHTS. Glutamate receptor ionotropic, NMDA 3A (GRIN3A) ligand-binding domain. NR3A LBD differential scanning fluorimetry, Tm shift; 0% = protein alone, 100% = glycine-bound protein. Tm shift relative to glycine control, % at 25 µM. 340,000 compounds, 2.5% hits;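 active means melting temperature shift of at least 10% of the positive control shift, at one fixed dose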
GASC-1 inh: inhibitors of GASC-1 histone demethylase, primary screen, biochemical, fluorescence, DELFIA europium | Lysine-specific demethylase 4C (Homo sapiens), Q9H3R0 | GST-JMJD2C(1-420) H3K9me3 demethylation | inhibition, % at 2.35 µM | 330,000 compounds, 0.069% hits;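 active means more than half of a compound's replicate wells show inhibition beyond 50%, single wells judged on their own value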;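 further: signal counts dimethyl H3K9 product captured on neutravidin plate; 0% = median of DMSO wells and 100% = 0.3 times that DMSO median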
Target sequence (Q9H3R0 1-420 limits assumed): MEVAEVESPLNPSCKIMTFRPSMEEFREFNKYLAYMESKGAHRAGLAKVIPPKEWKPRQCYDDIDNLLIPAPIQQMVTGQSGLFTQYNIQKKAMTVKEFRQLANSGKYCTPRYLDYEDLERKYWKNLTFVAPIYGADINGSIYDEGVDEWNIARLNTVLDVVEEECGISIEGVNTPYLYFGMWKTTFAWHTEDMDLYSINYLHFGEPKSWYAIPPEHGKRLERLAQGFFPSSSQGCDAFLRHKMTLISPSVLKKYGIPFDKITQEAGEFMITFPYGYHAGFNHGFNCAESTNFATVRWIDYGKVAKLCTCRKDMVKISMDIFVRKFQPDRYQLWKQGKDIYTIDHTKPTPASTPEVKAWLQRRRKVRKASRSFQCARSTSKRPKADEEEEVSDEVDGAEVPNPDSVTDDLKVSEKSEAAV
aDG glyco up: activators of alpha-DG glycosylation, primary screen, uHTS, Pro5-aDG cells, AlphaScreen; alpha-DG glycosylation AlphaScreen (IIH6); 0% Pro5, 100% B10-LARGE cell signal; activation, % at 10 µM; 360,000 compounds, 0.22% hits; AID 624168, 2012;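 active means activation of at least 8% versus controls, or a plate z-score of at least 8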;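 further: Pro5 are CHO cells carrying HIG-tagged alpha-DG that lacks glycosylation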
Hep lipid conf: hepatocyte lipid droplet accumulation inhibitors, confirmation, imaging, AML12 mouse hepatocytes, single concentration, high-content. 870 compounds, 65% hits. inhibition, % at 5.2 µM. BODIPY lipid droplet imaging; droplets induced with 100 µM oleic acid. shares compounds with Hep lipid drop;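 active means inhibition of lipid droplet metric at least 50%, with more than 300 cells in each of four replicates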;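 further: plate controls were DMSO with oleic acid for no effect and 5 µM Triacsin-C for full effect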
AML12 tox img: AML12 hepatocyte cytotoxicity, counter-screen for hepatic lipid droplet formation project, imaging, DAPI nuclear morphology imaging. AML12 mouse hepatocytes; stronger effect = higher value; cells fed 100 µM oleate overnight. z-score at 5 µM. shares compounds with Hep lipid drop. 870 compounds, 3% hits; in the data active means z-score above about 6.3;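 further: compound exposure lasted overnight at 37 °C before fixation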
AML12 tox conf: AML12 hepatocyte cytotoxicity, confirmation, cytotoxicity control for hepatic lipid droplet formation project, cell-based, single concentration. shares compounds with Hep lipid drop. AML12 mouse hepatocyte viability, ATP luminescence; cells loaded with 100 µM oleic acid. cytotoxicity, % at 50 µM. 530 tested, under 10 active. AID 463219, 2010;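 active means cytotoxicity above 50% in each of four replicates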;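 further: compound exposure lasted overnight at 37 °C before the ATP read; 0% = DMSO-treated cells and 100% = wells with no cells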
Numbers without * were called inactive; . = no result given.

SMILES | Hep lipid drop | NPR2 activator | NPR1 activator | NR3A LBD binder | GASC-1 inh | aDG glyco up | Hep lipid conf | AML12 tox img | others
COc1ccccc1N1CCN(C(=O)CSc2nc3ccccc3nc2N2CCC(C)CC2)CC1 | 52* | 2 | -1 | 0 | 12 | 0 | 26 | 0.4
CCOc1ccc(-c2cccc(NS(=O)(=O)c3ccccc3[N+](=O)[O-])c2)nn1 | . | 2 | 0 | 1 | 6 | 0 | . | .
O=C(N[C@@H](Cc1cccnc1)C(=O)N1CCC[C@H]1C(=O)NC1CCCC1)C1CCCC1 | . | 8 | 2 | . | . | . | . | .
Cc1cc(NC(=O)Cc2c(C)[nH]c3ccccc23)ccc1Oc1cccnc1 | . | -6 | 4 | . | . | . | . | .
O=C(Nc1ccccc1)c1ccc(-c2ccccc2C(F)(F)F)o1 | -17 | -5 | -2 | -3 | -109 | 0 | . | .
O=C(COc1ccc(Cl)cc1)Nc1ccc2c(c1)C(=O)NC2=O | 60* | 1 | -2 | 0 | -1 | 0 | 5 | 0.079
CC(C)CSc1ncccc1-c1nc2ccccc2[nH]1 | . | -6 | 4 | . | . | . | . | .
NS(=O)(=O)c1ccc(NC(=S)NC(=O)/C=C/c2cccs2)cc1 | 6 | -2 | -1 | 7 | 3 | 0 | . | .
CN1C(=O)C(CC(=O)Nc2ccc(Cl)cc2)N(Cc2ccco2)C1=S (stereo unspecified) | 7 | -3 | 3 | 5 | 3 | 0 | . | .
CC1CCCC(NC(=O)COC(=O)[C@@H](NC(=O)c2ccccc2Cl)C(C)C)C1C (stereo partly specified) | . | -2 | 0 | 1 | -14 | 0 | . | .
CCn1cc(C(=O)N(C)c2ccc(OC)cc2)c2cc(OC)c(OC)cc2c1=O | 68* | -4 | -13 | -1 | 1 | 0 | 25 | -0.89
O=C1c2cccc3c([N+](=O)[O-])ccc(c23)C(=O)N1c1ccccn1 | . | 5 | 20 | 2 | 23 | 0 | . | .
O=C(NN=Cc1ccc(O)c(O)c1)c1ccccc1 | . | . | . | . | . | 0 | . | .
O=C([C@@H]1C[C@H]1c1ccccc1)N1CC[C@H]2[C@H](CCCN2Cc2ccccc2)C1 | . | 7 | 0 | . | . | . | . | .
CCOc1cc(NC(=S)NCCCOC)c(OCC)cc1NC(=O)c1cccs1 | -14 | 5 | 3 | 0 | 14 | 0 | . | .
Cc1c(Cl)sn(-c2ccc(Cl)cc2)c1=O | 59* | -4 | 13 | -3 | . | -1 | -13 | 11*
O=C(NCc1ccccc1)[C@@H]1CCCN1C(=O)[C@H]1CCCN1C(=O)c1ccc(Cl)c(Cl)c1 | . | -8 | -4 | . | . | . | . | .
CSc1nc(O)c(/C=C2\C=Nc3ccccc32)[nH]1 | -2 | -12 | -8 | 3 | -7 | 0 | . | .
COc1ccc2nc(N=Nc3ccc(O)c4ccccc34)sc2c1 | 71* | -3 | -5 | -5 | 1 | 0 | 105* | 5.5
CCCN1C(=O)/C(=C\C=C2\N(CC)c3ccccc3C2(C)C)SC1=S | 111* | 4 | 5 | 6 | -3 | 0 | 115* | 0.19 | AML12 tox conf=8
CC1=C(C(=O)OCCCCCl)C(c2cc3c(cc2Br)OCO3)NC(=O)N1 (stereo unspecified) | -5 | 4 | -3 | -1 | 0 | 0 | . | .
CCCCNC(=O)C1(C(=O)c2ccc(OC)cc2)CC(c2ccccn2)=NO1 (stereo unspecified) | . | 1 | 2 | . | . | . | . | .
c1cc2c(cc1-c1csc(NNC3=NCCCCC3)n1)OCCO2 | 90* | -3 | -2 | 3 | 36 | . | 100* | -0.51 | AML12 tox conf=39
Cc1cc(C(=O)N/N=C/c2c[nH]c3ccccc23)c(C)o1 | -30 | -2 | 2 | 8 | 4 | 0 | . | .
CCc1nnc(NC(=O)c2ccc(Br)o2)s1 | -2 | 0 | 3 | 5 | 25 | 0 | . | .
SMILES | Hep lipid drop | NPR2 activator | NPR1 activator | NR3A LBD binder | GASC-1 inh | aDG glyco up | Hep lipid conf | AML12 tox img | others
O=C(COc1ccc2ccccc2c1)N1CCN(C(=O)c2cccnc2)CC1 | . | -1 | -2 | 2 | 13 | 0 | . | .
O=C(CSc1nc(-c2ccco2)cc(C(F)(F)F)n1)Nc1ccc(C(=O)N2CCOCC2)cc1 | 59* | 0 | -2 | 0 | -12 | 0 | 90* | -0.19 | AML12 tox conf=9
CSc1ccc(CN2CCN(C3CCCC3)C(CCO)C2)cc1 (stereo unspecified) | 55* | 0 | -2 | -1 | -1 | 0 | -3 | -0.55
O=C(CCNC(=O)C1CCN(S(=O)(=O)c2ccc(F)cc2)CC1)NCc1ccccc1Cl | 51* | 5 | 2 | -3 | 6 | 0 | 22 | -0.6
COc1ccccc1C(NC(=O)C1CCN(CCOc2ccc(Cl)cc2Cl)CC1)c1ccccn1 (stereo unspecified) | . | -4 | 3 | . | . | 0 | . | .
CCN(CCn1cccn1)C(=O)c1cc(COc2ccc(F)cc2Cl)on1 | 55* | 4 | 6 | 1 | -3 | 0 | -25 | -0.41
COc1ccc(S(=O)(=O)N(CC(=O)N2CCCCCC2)c2ccccc2OC)cc1 | 58* | -5 | -6 | -2 | 0 | 0 | -12 | -1.3
O=C/C=C/c1c(-c2ccccc2)cc2oc3ccccc3cc1-2 | 70* | -4 | -17 | -19 | 6 | 0 | 23 | 0.6
CCOc1ccc(C2=NNC(c3cccs3)=Nc3ccc(OC)cc32)cc1OCC | 55* | 20 | 7 | -3 | 7 | 0 | 71* | 0.57 | AML12 tox conf=20
